Substitutions are numbered along the chain they refer to. Where two headings read alike, the source gives them in different places. Residues, ends and D or L forms follow the SMILES beside them. No end group written: not given here.
Legend:
[1] = biological target: T1, wt hPrRP receptor (Homo sapiens, UniProt P49683); assay: Signal transduction; assay type: cell-based; details: SD
T1 sequence (P49683 1-370): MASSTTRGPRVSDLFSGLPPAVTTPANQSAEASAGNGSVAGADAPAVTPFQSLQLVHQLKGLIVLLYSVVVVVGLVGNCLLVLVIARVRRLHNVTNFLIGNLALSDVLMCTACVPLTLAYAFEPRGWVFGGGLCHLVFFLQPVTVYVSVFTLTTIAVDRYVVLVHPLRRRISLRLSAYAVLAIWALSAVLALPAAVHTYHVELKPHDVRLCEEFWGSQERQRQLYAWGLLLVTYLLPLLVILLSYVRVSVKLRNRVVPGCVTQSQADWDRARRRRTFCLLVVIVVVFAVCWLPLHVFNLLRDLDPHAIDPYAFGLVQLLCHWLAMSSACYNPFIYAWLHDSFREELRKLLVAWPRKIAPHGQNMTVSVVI
In short: (§1)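 COS-7 cells were transiently transfected with 0.4 µg plasmid of human PrRP receptor or its site-directed mutant, C-terminally fused to EYFP. One day after transfection and 16 h before stimulation, cells were labelled with 2 µCi/mL [³H]myo-inositol. They were then stimulated with increasing peptide concentrations for 1 h at 37°C in DMEM with 10 mM LiCl, and lysed in 0.1 M NaOH. IP was separated by anion exchange and counted by scintillation. EC50 came from concentration-response curves; runs were in duplicate, repeated ≥2 times.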

[2] = biological target: T2, wt PrRP receptor (Homo sapiens, UniProt P49683); assay: Radioligand displacement; assay type: binding
T2 sequence (P49683 1-370): T1 sequence (P49683 1-370)
In short: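 COS-7 cells (1.5 × 10⁶ seeded) were transiently transfected at 60–70% confluency with 4 µg of EYFP-fused human PrRP receptor DNA. About 24 h later, competition binding was run on intact cells against 1 nM N[propionyl³H]hPrRP20. IC50 came from a one-site competition fit, with triplicates.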

[3] = biological target: T3, W^2.71A PrRP receptor (Homo sapiens, UniProt P49683, W127A); assay: IP accumulation assay, W^2.71A receptor mutant; assay type: cell-based; details: SD
T3 sequence (P49683 1-370 W127A): T1 sequence (P49683 1-370) with W127A
In short: as §1

[4] = biological target: T4, Y^2.64A PrRP receptor (Homo sapiens, UniProt P49683, Y120A); assay: IP accumulation assay, Y^2.64A receptor mutant; assay type: cell-based; details: SD
T4 sequence (P49683 1-370 Y120A): T1 sequence (P49683 1-370) with Y120A
In short: as §1

[5] = biological target: T5, PrRP receptor (GPR10) (Homo sapiens, UniProt P49683); assay: radioligand displacement on transfected COS-7 cells
T5 chain: T1 sequence (P49683 1-370)

[6] = biological target: T5, PrRP receptor (GPR10); assay: radioligand binding on transfected COS-7 cells

| Molecule | EC50 [1] [nM] | IC50 [5] [nM] | other results |
| --- | --- | --- | --- |
| CC[C@H](C)[C@H](NC(=O)CNC(=O)[C@H](CCCNC(=N)N)NC(=O)[C@H](CO)NC(=O)[C@H](C)NC(=O)[C@H](Cc1ccc(O)cc1)NC(=O)[C@H](Cc1c[nH]c2ccccc12)NC(=O)[C@H](C)NC(=O)[C@@H]1CCCN1C(=O)[C@H](CC(N)=O)NC(=O)[C@@H](NC(=O)[C@H](CC(=O)O)NC(=O)[C@@H]1CCCN1C(=O)[C@@H](N)[C@@H](C)O)[C@@H](C)CC)C(=O)N[C@@H](CCCNC(=N)N)C(=O)N1CCC[C@H]1C(=O)N[C@H](C(=O)NCC(=O)N[C@@H](CCCNC(=N)N)C(=O)N[C@@H](C)C(N)=O)C(C)C [A^20PrRP20] (H-TPDINPAWYASRGIRPVGRA-NH2) | 20 ± 5 |  | IC50 ([2]; SD): 870 ± 288 nM |
| CC[C@H](C)[C@H](N)C(=O)N[C@@H](CC(N)=O)C(=O)N1CCC[C@H]1C(=O)N[C@@H](C)C(=O)N[C@@H](Cc1c[nH]c2ccccc12)C(=O)N[C@@H](Cc1ccc(O)cc1)C(=O)N[C@@H](C)C(=O)N[C@@H](CO)C(=O)N[C@@H](CCCNC(=N)N)C(=O)NCC(=O)N[C@H](C(=O)N[C@@H](CCCNC(=N)N)C(=O)N1CCC[C@H]1C(=O)N[C@H](C(=O)NCC(=O)N[C@@H](CCCNC(=N)N)C(=O)N[C@@H](Cc1ccccc1)C(N)=O)C(C)C)[C@@H](C)CC [PrRP4-20] (H-INPAWYASRGIRPVGRF-NH2) | 1 ± 0.2 |  |  |
| CC[C@H](C)[C@H](NC(=O)CNC(=O)[C@H](CCCNC(=N)N)NC(=O)[C@H](CO)NC(=O)[C@H](C)NC(=O)[C@H](Cc1ccc(O)cc1)NC(=O)[C@H](Cc1c[nH]c2ccccc12)NC(=O)[C@H](C)NC(=O)[C@@H]1CCCN1C(=O)[C@H](CC(N)=O)NC(=O)[C@@H](NC(=O)[C@H](CC(=O)O)NC(=O)[C@@H]1CCCN1C(=O)[C@@H](N)[C@@H](C)O)[C@@H](C)CC)C(=O)N[C@@H](C)C(=O)N1CCC[C@H]1C(=O)N[C@H](C(=O)NCC(=O)N[C@@H](CCCNC(=N)N)C(=O)N[C@@H](Cc1ccccc1)C(N)=O)C(C)C [A^15PrRP20] (H-TPDINPAWYASRGIAPVGRF-NH2) | 49 ± 12 |  | IC50 ([2]; SD): 882 ± 376 nM |
| CC[C@H](C)[C@H](NC(=O)CNC(=O)[C@H](CCCNC(=N)N)NC(=O)[C@H](CO)NC(=O)[C@H](C)NC(=O)[C@H](Cc1ccc(O)cc1)NC(=O)[C@H](Cc1c[nH]c2ccccc12)NC(=O)[C@H](C)NC(=O)[C@@H]1CCCN1C(=O)[C@H](CC(N)=O)NC(=O)[C@@H](NC(=O)[C@H](CC(=O)O)NC(=O)[C@@H]1CCCN1C(=O)[C@@H](N)[C@@H](C)O)[C@@H](C)CC)C(=O)N[C@@H](CCCNC(=N)N)C(=O)N1CCC[C@H]1C(=O)N[C@H](C(=O)NCC(=O)N[C@@H](C)C(=O)N[C@@H](Cc1ccccc1)C(N)=O)C(C)C [A^19PrRP20] (H-TPDINPAWYASRGIRPVGAF-NH2) | 1200 ± 231 |  | IC50 [2]: > 10000 nM |
| {(3H)propionyl}-TPDINPAWYASRGIRPVGRF-NH2 |  |  | Kd [6]: 0.58 nM |
| WYASRGIRPVGRF-NH2 [PrRP8-20] |  | 7 |  |
| INPAWYASRGIRPVGRF-NH2 [PrRP4-20] |  | 1.2 |  |

Further lines, with some results ahead:

| EC50 [1] [nM] | IC50 [5] [nM] | Molecule | other results |
| --- | --- | --- | --- |
| 2.3 ± 0.5 |  | CC[C@H](C)[C@H](NC(=O)CNC(=O)[C@H](CCCNC(=N)N)NC(=O)[C@H](CO)NC(=O)[C@H](C)NC(=O)[C@H](Cc1ccc(O)cc1)NC(=O)[C@@H](N)Cc1c[nH]c2ccccc12)C(=O)N[C@@H](CCCNC(=N)N)C(=O)N1CCC[C@H]1C(=O)N[C@H](C(=O)NCC(=O)N[C@@H](CCCNC(=N)N)C(=O)N[C@@H](Cc1ccccc1)C(N)=O)C(C)C [PrRP8-20] (H-WYASRGIRPVGRF-NH2) | EC50 [3]: 2120 ± 390 nM; EC50 [4]: 434 ± 96 nM |
| 14 ± 2 |  | CC[C@H](C)[C@H](N)C(=O)N[C@@H](CCCNC(=N)N)C(=O)N1CCC[C@H]1C(=O)N[C@H](C(=O)NCC(=O)N[C@@H](CCCNC(=N)N)C(=O)N[C@@H](Cc1ccccc1)C(N)=O)C(C)C [PrRP14-20] (H-IRPVGRF-NH2) |  |
|  | 430 | IRPVGRF-NH2 [PrRP14-20] |  |
|  | 4.1 | TPDINPAWYASRGIRPVGRF-NH2 |  |

Reference: article PMC3580954 (Biopolymers, 2013)
